Converted amounts (≈) assume the structure as drawn.

Experiment [1] concerns Salmonella typhi. Nature of the experiment: Antibacterial activity against Salmonella Typhi at 100 ug/disc after 24 hrs by disc diffusion method. In kind it is functional, Salmonella enterica subsp. enterica serovar Typhi. Conditions: Salmonella enterica, read-out: DIZ. Put shortly: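 Paper disc diffusion on Mueller-Hinton agar poured 5 mm deep; 10⁵ CFU/mL suspension (0.5 McFarland) swabbed over surface. 6.25 mm filter paper discs soaked in compound in DMSO, incubated 24 h at (37 ± 1) °C; inhibition zone diameter in mm. DMSO disc as blank; ciprofloxacin 100 µg/disc as reference. Mean of three independent experiments.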
A general note: Agar diffusion results depend on both activity and mobility in agar.

Experiment [2] concerns Aspergillus niger. Nature of the experiment: Antifungal activity against Aspergillus niger at 100 ug/disc after 24 hrs by disc diffusion method. In kind it is functional. Conditions: read-out: DIZ. In outline:
(§1)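 Paper disc diffusion on autoclaved Mueller-Hinton agar poured 5 mm deep. Agar was swab-inoculated with 10⁵ CFU/mL suspension (0.5 McFarland). Discs 6.25 mm across were soaked in compound solution in DMSO (3.12–100 µg/mL) and plates incubated 24 h at (37 ± 1) °C. Read-out was inhibition zone (mm). DMSO control disc; ciprofloxacin or ketoconazole reference, 100 µg/disc. Mean of three independent experiments.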

Experiment [3] concerns Aspergillus fumigatus. Nature of the experiment: Antifungal activity against Aspergillus fumigatus after 48 hrs by agar streak dilution method. The class given is functional. In outline:
(§2)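 Fungal MIC by agar streak dilution on Sabouraud dextrose agar, poured 4–5 mm deep. Compound from a DMSO stock (100 μg/mL) was incorporated at serial concentrations of 3.12–100 µg/mL. Plates were inoculated with about 10⁵ CFU/mL of suspension and incubated at (37 ± 1) °C for 48 h. Each value is the mean of three independent experiments.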

For experiment [4], the system named is Klebsiella pneumoniae. Nature of the experiment: Antibacterial activity against Klebsiella pneumoniae at 100 ug/disc after 24 hrs by disc diffusion method. In kind it is functional. Particulars: read-out: DIZ. In outline:
as §1

Experiment [5] has as its system Staphylococcus aureus. Nature of the experiment: Antibacterial activity against Staphylococcus aureus after 24 hrs by agar streak dilution method. The class given is functional. Put shortly:
(§3)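 MIC by agar streak dilution. Graded amounts of DMSO stock (100 μg/mL) were mixed into molten sterile nutrient agar and poured 4–5 mm deep. Serial concentrations spanned 3.12–100 µg/mL. Plates were inoculated with about 10⁵ CFU/mL of bacterial suspension and incubated at (37 ± 1) °C for 24 h. Each value is the mean of three independent experiments.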

The subject of experiment [6] is Salmonella typhi. Nature of the experiment: Antibacterial activity against Salmonella Typhi after 24 hrs by agar streak dilution method. Conditions: Salmonella enterica. The class given is functional, Salmonella enterica subsp. enterica serovar Typhi. In outline: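 Agar streak dilution: DMSO stock (100 µg/mL) graded into molten sterile nutrient agar, poured 4–5 mm deep and solidified. Plates carry serial dilutions spanning 3.12–100 µg/mL. Applied ~10⁵ CFU/mL suspension, then incubated 24 h at (37 ± 1) °C. MIC read as the lowest inhibitory concentration; each value is the mean of three independent experiments.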

Experiment [7] relates to Klebsiella pneumoniae. Nature of the experiment: Antibacterial activity against Klebsiella pneumoniae […] after 24 hrs by agar streak dilution method. The class given is functional.
Experiment [8] concerns Escherichia coli. Nature of the experiment: Antibacterial activity against Escherichia coli at 100 ug/disc after 24 hrs by disc diffusion method. In kind it is functional. Conditions: read-out: DIZ. Put shortly:
as §1

Experiment [9] has as its system Shigella flexneri. Nature of the experiment: Antibacterial activity against Shigella flexneri after 24 hrs by agar streak dilution method. The class given is functional. Put shortly:
as §3

Experiment [10] has as its system Proteus vulgaris. Nature of the experiment: Antibacterial activity against Proteus vulgaris at 100 ug/disc after 24 hrs by disc diffusion method. In kind it is functional. Conditions: read-out: DIZ. In outline: as §1
Experiment [11] concerns Proteus vulgaris. Nature of the experiment: Antibacterial activity against Proteus vulgaris after 24 hrs by agar streak dilution method. In kind it is functional. Put shortly: as §3
The test system of experiment [12] is Shigella flexneri. Nature of the experiment: Antibacterial activity against Shigella flexneri at 100 ug/disc after 24 hrs by disc diffusion method. The class given is functional. Particulars: read-out: DIZ. In outline: as §1
The test system of experiment [13] is Candida albicans. Nature of the experiment: Antifungal activity against Candida albicans after 48 hrs by agar streak dilution method. The class given is functional. In outline:
as §2

Experiment [14] relates to Aspergillus fumigatus. Nature of the experiment: Antifungal activity against Aspergillus fumigatus at 100 ug/disc after 24 hrs by disc diffusion method. The class given is functional. Conditions: read-out: DIZ. In outline: as §1
The test system of experiment [15] is Aspergillus clavatus. Nature of the experiment: Antifungal activity against Aspergillus clavatus at 100 ug/disc after 24 hrs by disc diffusion method. In kind it is functional. Conditions: read-out: DIZ. Put shortly:
as §1

Experiment [16] has as its system Candida albicans. Nature of the experiment: Antifungal activity against Candida albicans at 100 ug/disc after 24 hrs by disc diffusion method. In kind it is functional. Conditions: read-out: DIZ. Put shortly:
as §1

Experiment [17] concerns Pseudomonas aeruginosa. Nature of the experiment: Antibacterial activity against Pseudomonas aeruginosa […] after 24 hrs by agar streak dilution method. In kind it is functional.
Experiment [18] concerns Aspergillus clavatus. Nature of the experiment: Antifungal activity against Aspergillus clavatus after 48 hrs by agar streak dilution method. The class given is functional. In outline:
as §2

The subject of experiment [19] is Aspergillus niger. Nature of the experiment: Antifungal activity against Aspergillus niger after 48 hrs by agar streak dilution method. The class given is functional. Put shortly:
as §2

Experiment [20] has as its system Pseudomonas aeruginosa. Nature of the experiment: Antibacterial activity against Pseudomonas aeruginosa at 100 ug/disc after 24 hrs by disc diffusion method. Conditions: read-out: DIZ. The class given is functional. In outline: as §1
For experiment [21], the system named is Escherichia coli. Nature of the experiment: Antibacterial activity against Escherichia coli after 24 hrs by agar streak dilution method. In kind it is functional. In outline:
as §3

Experiment [22] relates to Bacillus cereus. Nature of the experiment: Antibacterial activity against Bacillus cereus after 24 hrs by agar streak dilution method. The class given is functional. In outline:
as §3

For experiment [23], the system named is Bacillus cereus. Nature of the experiment: Antibacterial activity against Bacillus cereus at 100 ug/disc after 24 hrs by disc diffusion method. The class given is functional. Particulars: read-out: DIZ. Put shortly:
as §1

Experiment [24] concerns Staphylococcus aureus. Nature of the experiment: Antibacterial activity against Staphylococcus aureus at 100 ug/disc after 24 hrs by disc diffusion method. The class given is functional. Particulars: read-out: DIZ. In outline: as §1

In general, MIC refers to the lowest concentration found to suppress growth. With `CCN1CCN(CC2SC(c3ccc(O)cc3O)N(c3ccc(Nc4nc(Oc5cc(=O)n(C)c6ccccc56)nc(N(C)C)n4)cc3)C2=O)CC1` (centres undefined), the zone of inhibition at 100 µg/disc with Salmonella typhi [1] is 14 mm; in the experiment with Aspergillus niger [2] it was 11 mm; in the experiment with Klebsiella pneumoniae [4], 16 mm; in the experiment on Escherichia coli [8] it was 15 mm; with Proteus vulgaris [10] it was 14 mm; in the experiment on Shigella flexneri [12], 16 mm. Moreover, the zone of inhibition at 100 µg/disc with Aspergillus fumigatus [14] is 15 mm; in the experiment on Aspergillus clavatus [15], 17 mm; with Candida albicans [16] it was below 10 mm; in the experiment on Pseudomonas aeruginosa [20], 17 mm; in the experiment with Bacillus cereus [23] it was 17 mm; in the experiment with Staphylococcus aureus [24] it was 15 mm. Further, the minimal inhibitory concentration (MIC) in the experiment on Aspergillus fumigatus [3], in the experiment with Staphylococcus aureus [5], with Salmonella typhi [6], in the experiment with Klebsiella pneumoniae [7], in the experiment with Shigella flexneri [9] and with Proteus vulgaris [11] was 100 µg/mL (≈ 138 µM) throughout. The minimal inhibitory concentration (MIC) in the experiment with Candida albicans [13], in the experiment with Pseudomonas aeruginosa [17], with Aspergillus clavatus [18], in the experiment with Aspergillus niger [19], against Escherichia coli [21] and with Bacillus cereus [22] was 100 µg/mL (≈ 138 µM) throughout.

Values taken from ChEMBL document CHEMBL1933017, “Synthesis and biological evaluation of some thiazolidinones as antimicrobial agents” (2012).
